≈ marks a conversion by molar mass, not a printed value.
How the values were obtained:
Type in all cases: functional
[1] = system: Mycobacterium tuberculosis; assay: Antimycobacterial activity against Mycobacterium tuberculosis CNCTC My 331/88 after 14 days by micromethod; settings: CNCTC My 331/88, 336 h
Procedure, shortened: (§1)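 MIC by micromethod in Šula semisynthetic medium. Compounds added as DMSO solutions at 1000, 500, 250, 125, 62, 32, 16, 8, 4 and 2 µmol/L. Incubated at 37 °C and read at 14 and 21 days. MIC taken as the lowest concentration that inhibited mycobacterial growth, expressed in µmol/L. INH run as standard. Strains from CNCTC.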

Mycobacterium kansasii [2] = assay: Antimycobacterial activity against Mycobacterium kansasii CNCTC My 235/80 after 14 days by micromethod; settings: CNCTC My 235/80, 336 h
Procedure, shortened: (§2)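 Micromethod MIC in Šula semisynthetic medium, with compounds added as DMSO solutions at 1000, 500, 250, 125, 62, 32, 16, 8, 4 and 2 µmol/L. Cultures were incubated at 37 °C, and M. kansasii was read at 7, 14 and 21 days. MIC is the lowest concentration at which mycobacterial growth was inhibited. INH served as standard. Strain 6509/96 was a clinical isolate.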

Mycobacterium kansasii [3] = assay: Antimycobacterial activity against Mycobacterium kansasii 6509/96 after 7 days by micromethod; settings: 6509/96, 168 h; procedure, shortened: as §2
Mycobacterium avium [4] = assay: Antimycobacterial activity against Mycobacterium avium CNCTC My 330/88 after 14 days by micromethod; settings: CNCTC My 330/88, 336 h; procedure, shortened: as §1
Mycobacterium kansasii [5] = assay: Antimycobacterial activity against Mycobacterium kansasii CNCTC My 235/80 after 21 days by micromethod; settings: CNCTC My 235/80, 504 h; procedure, shortened: as §2
Mycobacterium kansasii [6] = assay: Antimycobacterial activity against Mycobacterium kansasii 6509/96 after 14 days by micromethod; settings: 6509/96, 336 h; procedure, shortened: as §2
Mycobacterium kansasii [7] = assay: Antimycobacterial activity against Mycobacterium kansasii 6509/96 after 21 days by micromethod; settings: 6509/96, 504 h; procedure, shortened: as §2
[8] = system: Mycobacterium tuberculosis; assay: Antimycobacterial activity against Mycobacterium tuberculosis CNCTC My 331/88 after 21 days by micromethod; settings: CNCTC My 331/88, 504 h; procedure, shortened: as §1
Mycobacterium avium [9] = assay: Antimycobacterial activity against Mycobacterium avium CNCTC My 330/88 after 21 days by micromethod; settings: CNCTC My 330/88, 504 h; procedure, shortened: as §1
Mycobacterium kansasii [10] = assay: Antimycobacterial activity against Mycobacterium kansasii CNCTC My 235/80 after 7 days by micromethod; settings: CNCTC My 235/80, 168 h; procedure, shortened: as §2

Compound | MIC [1] [µM] | MIC (Mycobacterium kansasii [2]) [µM] | MIC (Mycobacterium kansasii [3]) [µM] | MIC (Mycobacterium avium [4]) [µM] | MIC (Mycobacterium kansasii [5]) [µM] | MIC (Mycobacterium kansasii [6]) [µM] | MIC (Mycobacterium kansasii [7]) [µM] | MIC [8] [µM] | MIC (Mycobacterium avium [9]) [µM] | MIC (Mycobacterium kansasii [10]) [µM]
Clc1ccccc1CSc1nc2ccccc2o1 | > 250 | 32 (≈ 8.82 µg/mL) | 62 (≈ 17.1 µg/mL) | 125 (≈ 34.5 µg/mL) | 62 (≈ 17.1 µg/mL) | 62 (≈ 17.1 µg/mL) | 125 (≈ 34.5 µg/mL) | > 250 | 125 (≈ 34.5 µg/mL) | 32 (≈ 8.82 µg/mL)
Fc1ccccc1CSc1nc2ccccc2o1 | 125 (≈ 32.4 µg/mL) | 32 (≈ 8.3 µg/mL) | 32 (≈ 8.3 µg/mL) | 62 (≈ 16.1 µg/mL) | 62 (≈ 16.1 µg/mL) | 32 (≈ 8.3 µg/mL) | 62 (≈ 16.1 µg/mL) | 250 (≈ 64.8 µg/mL) | 62 (≈ 16.1 µg/mL) | 32 (≈ 8.3 µg/mL)
Clc1cccc(CSc2nc3ccccc3o2)c1 | 62 (≈ 17.1 µg/mL) | 32 (≈ 8.82 µg/mL) | 32 (≈ 8.82 µg/mL) | 32 (≈ 8.82 µg/mL) | 62 (≈ 17.1 µg/mL) | 32 (≈ 8.82 µg/mL) | 62 (≈ 17.1 µg/mL) | 125 (≈ 34.5 µg/mL) | 32 (≈ 8.82 µg/mL) | 32 (≈ 8.82 µg/mL)
c1ccc(CSc2nc3ccccc3o2)cc1 | 250 (≈ 60.3 µg/mL) | 250 (≈ 60.3 µg/mL) | 32 (≈ 7.72 µg/mL) | 62 (≈ 15 µg/mL) | 250 (≈ 60.3 µg/mL) | 125 (≈ 30.2 µg/mL) | 250 (≈ 60.3 µg/mL) | 500 (≈ 121 µg/mL) | 125 (≈ 30.2 µg/mL) | 125 (≈ 30.2 µg/mL)
N#Cc1cccc(CSc2nc3ccccc3o2)c1 | 125 (≈ 33.3 µg/mL) | 62 (≈ 16.5 µg/mL) | 32 (≈ 8.52 µg/mL) | 62 (≈ 16.5 µg/mL) | 125 (≈ 33.3 µg/mL) | 62 (≈ 16.5 µg/mL) | 62 (≈ 16.5 µg/mL) | 125 (≈ 33.3 µg/mL) | 62 (≈ 16.5 µg/mL) | 32 (≈ 8.52 µg/mL)
COc1ccc(CSc2nc3ccccc3o2)cc1 | 62 (≈ 16.8 µg/mL) | 32 (≈ 8.68 µg/mL) | 32 (≈ 8.68 µg/mL) | 32 (≈ 8.68 µg/mL) | 62 (≈ 16.8 µg/mL) | 32 (≈ 8.68 µg/mL) | 62 (≈ 16.8 µg/mL) | 125 (≈ 33.9 µg/mL) | 62 (≈ 16.8 µg/mL) | 32 (≈ 8.68 µg/mL)
NNC(=O)c1ccncc1 [ISONIAZID] | 0.5 (≈ 0.0686 µg/mL) | > 250 | 2 (≈ 0.274 µg/mL) | > 250 | > 250 | 2 (≈ 0.274 µg/mL) | 4 (≈ 0.549 µg/mL) | 1 (≈ 0.137 µg/mL) | > 250 | > 250
Cc1cccc(CSc2nc3ccccc3o2)c1 | 250 (≈ 63.8 µg/mL) | 125 (≈ 31.9 µg/mL) | 125 (≈ 31.9 µg/mL) | 62 (≈ 15.8 µg/mL) | 500 (≈ 128 µg/mL) | 125 (≈ 31.9 µg/mL) | 250 (≈ 63.8 µg/mL) | 500 (≈ 128 µg/mL) | 125 (≈ 31.9 µg/mL) | 125 (≈ 31.9 µg/mL)
Sc1nc2ccccc2o1 | 500 (≈ 75.6 µg/mL) | 1000 (≈ 151 µg/mL) | 250 (≈ 37.8 µg/mL) | 250 (≈ 37.8 µg/mL) | 1000 (≈ 151 µg/mL) | 500 (≈ 75.6 µg/mL) | 1000 (≈ 151 µg/mL) | 500 (≈ 75.6 µg/mL) | 500 (≈ 75.6 µg/mL) | 500 (≈ 75.6 µg/mL)
FC(F)(F)c1cccc(CSc2nc3ccccc3o2)c1 | 62 (≈ 19.2 µg/mL) | 32 (≈ 9.9 µg/mL) | 32 (≈ 9.9 µg/mL) | 32 (≈ 9.9 µg/mL) | 62 (≈ 19.2 µg/mL) | 32 (≈ 9.9 µg/mL) | 62 (≈ 19.2 µg/mL) | 125 (≈ 38.7 µg/mL) | 32 (≈ 9.9 µg/mL) | 32 (≈ 9.9 µg/mL)
Clc1ccc(CSc2nc3ccccc3o2)cc1Cl | > 125 | 62 (≈ 19.2 µg/mL) | 62 (≈ 19.2 µg/mL) | 62 (≈ 19.2 µg/mL) | 125 (≈ 38.8 µg/mL) | 62 (≈ 19.2 µg/mL) | 125 (≈ 38.8 µg/mL) | > 250 | 62 (≈ 19.2 µg/mL) | 32 (≈ 9.93 µg/mL)
O=[N+]([O-])c1cccc(CSc2nc3ccccc3o2)c1 | > 62 | > 32 | 32 (≈ 9.16 µg/mL) | > 32 | > 32 | 32 (≈ 9.16 µg/mL) | > 32 | 125 (≈ 35.8 µg/mL) | > 62 | 32 (≈ 9.16 µg/mL)
Fc1cccc(Cl)c1CSc1nc2ccccc2o1 | 62 (≈ 18.2 µg/mL) | 32 (≈ 9.4 µg/mL) | 32 (≈ 9.4 µg/mL) | 62 (≈ 18.2 µg/mL) | 62 (≈ 18.2 µg/mL) | 32 (≈ 9.4 µg/mL) | 62 (≈ 18.2 µg/mL) | 125 (≈ 36.7 µg/mL) | 62 (≈ 18.2 µg/mL) | 32 (≈ 9.4 µg/mL)
O=[N+]([O-])c1ccccc1CSc1nc2ccccc2o1 | > 250 | 125 (≈ 35.8 µg/mL) | 62 (≈ 17.8 µg/mL) | > 125 | > 125 | > 62 | > 62 | > 250 | > 125 | 125 (≈ 35.8 µg/mL)
